PMC6644362 (ACS Omega, 2018)
Several values for one entry are separate records, joined by “and”; a condition that tells them apart may be missing. Identical values can stand only once.

Experiments:
recombinant human TK2 [1] = target: T1, recombinant human TK2 (Homo sapiens, UniProt O00142); experiment: Isothermal titration calorimetry; assay type: binding
T1 sequence (O00142 56-265 limits assumed): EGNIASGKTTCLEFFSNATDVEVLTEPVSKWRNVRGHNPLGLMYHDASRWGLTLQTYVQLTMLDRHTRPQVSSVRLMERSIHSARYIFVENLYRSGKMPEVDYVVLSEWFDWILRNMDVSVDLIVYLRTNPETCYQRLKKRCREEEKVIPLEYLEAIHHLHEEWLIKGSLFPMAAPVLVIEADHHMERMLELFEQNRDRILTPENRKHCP
In short: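 Calorimetry at 25 °C used 40 μM TK2 (dTTP-bound or dTTP-free) dialysed into 10 mM Tris/HCl pH 7.9, 1 mM MgCl2. Ligands were in dialysis buffer at 1–3 mM syringe concentration, also ATPγS into enzyme–dT/dC complexes. There was one 2 μL control injection, then 24 × 8 μL injections at 500 s intervals. Blanks were ligand into buffer and buffer into enzyme. Best-fit model per ligand; Kd = 1/KB.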

recombinant human TK2 [2] = target: T1, recombinant human TK2; experiment: Intrinsic tryptophan fluorescence; assay type: binding; details: for Kd / ΔFmax: mean ± SD; for fa (fractional accessibility) / Ka (quenching constant of the accessible fraction): modified Stern–Volmer equation; for fractional initial accessible fluorescence: summary of Table 2, dTTP-bound or dTTP-free TK2; for quenching of the fluorescence emission on addition of ligand: titrated to dTTP-bound or dTTP-free TK2, 0.5–4000 μM
[3] = target: human recombinant dC kinase (dCK) (Homo sapiens, UniProt P27707); experiment: ITC titration of ATPγS to dCK in the presence and absence of dC; assay type: binding
TK2 = details: feedback inhibition, enzyme kinetic experiments; cited from earlier work
[4] = Kd (equilibrium binding constant), dTTP-bound TK2, one-site specific binding model
[5] = Kd (equilibrium binding constant), dTTP-free TK2, one-site specific binding model
[6] = dTTP-bound TK2, 2 μM TK2, 21 °C
[7] = dTTP-bound TK2, one-site specific binding model
[8] = dTTP-free TK2, one-site specific binding model
[9] = titrated to E–dC complex, 25 °C
[10] = titrated to E–dT complex, 25 °C
[11] = read-out: Kd (equilibrium binding constant), dTTP-bound TK2, one-site specific binding model

Sequence of human recombinant dC kinase (dCK) (P27707 whole entry): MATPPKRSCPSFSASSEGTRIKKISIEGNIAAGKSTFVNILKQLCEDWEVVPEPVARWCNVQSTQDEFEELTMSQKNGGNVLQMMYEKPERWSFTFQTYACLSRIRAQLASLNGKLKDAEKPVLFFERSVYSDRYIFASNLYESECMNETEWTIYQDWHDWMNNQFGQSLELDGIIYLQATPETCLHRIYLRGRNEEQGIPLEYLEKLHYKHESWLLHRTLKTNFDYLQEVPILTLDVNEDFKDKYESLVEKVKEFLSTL

Row | SMILES | Kd (recombinant human TK2 [2]; [4]) [µM] | Kd (recombinant human TK2 [2]; [5]) [µM] | fa (fractional accessibility) (recombinant human TK2 [2]; [6]) | ΔFmax (recombinant human TK2 [2]; [7]) | fa (fractional accessibility) (recombinant human TK2 [2]; dTTP-free TK2, 21 °C) | ΔFmax (recombinant human TK2 [2]; [8]) | fractional initial accessible fluorescence (recombinant human TK2 [2]) | quenching of the fluorescence emission on addition of ligand (recombinant human TK2 [2]) | Ka (quenching constant of the accessible fraction) (recombinant human TK2 [2]; [6]) [μM^–1] | Kd (recombinant human TK2 [2]; [11]) [µM] | further results
1 | Nc1ccn([C@H]2C[C@H](O)[C@@H](CO)O2)c(=O)n1 [dC, deoxycytidine] | 3.35 ± 0.81 | 5.64 ± 1.2 | 0.29 ± 0.05 | 19.86 ± 0.94 | 0.40 ± 0.10 | 67.5 ± 2.9 | 20–40% | caused quenching | – | – | ΔH (enthalpy changes) (recombinant human TK2 [1]; dTTP-bound enzyme, 25 °C): –23.4 ± 0.7 kcal/mol; ΔS (entropy changes) (recombinant human TK2 [1]; dTTP-bound enzyme, 25 °C): –7.9 cal/mol/deg
2 | Nc1ncnc2c1ncn2[C@@H]1O[C@H](CO[P@](=O)(O)O[P@](=O)(O)O[P@@](=O)(O)S)[C@@H](O)[C@H]1O [ATPγS, adenosine 5′-(gamma-thio) triphosphate] | – | – | – | – | – | – | – | – | – | – | Kd (recombinant human TK2 [1]; Kd (dissociation constant), titrated to E–dC complex, 25 °C): 20 µM; Kd (recombinant human TK2 [1]; Kd (dissociation constant), titrated to E–dT complex, 25 °C): 0.93 µM; ΔG (Gibbs free energy) (recombinant human TK2 [1]; [9]): –0.18 ± 0.01 kcal/mol; ΔH (enthalpy changes) (recombinant human TK2 [1]; [9]): –7.5 ± 0.5 kcal/mol; ΔS (entropy changes) (recombinant human TK2 [1]; [9]): –24.9 cal/mol/deg; binding constant (recombinant human TK2 [1]; titrated to E–dT complex): 1.1 × 10^6 M^–1; ΔG (Gibbs free energy) (recombinant human TK2 [1]; [10]): –8.2 ± 0.1 kcal/mol; ΔH (enthalpy changes) (recombinant human TK2 [1]; [10]): –19.4 ± 0.8 kcal/mol; ΔS (entropy changes) (recombinant human TK2 [1]; [10]): –37.6 cal/mol/deg; ITC heat response / specific interaction (recombinant human TK2 [1]; titrated with either dTTP-bound or dTTP-free TK2): no heat response; binding to dCK alone (ITC) ([3]; absence of dC): does not bind; binding to the dCK–dC complex (ITC) ([3]; presence of dC): bind
3 | Nc1ccn([C@H]2C[C@H](O)[C@@H](COP(=O)(O)O)O2)c(=O)n1 [dCMP, deoxycytidine monophosphate] | – | – | 0.21 ± 0.02 | 19.74 ± 1.18 | – | – | 20–40% | caused quenching | 0.42 ± 0.03 | 4.42 ± 0.99 | –
4 | Cc1cn([C@H]2C[C@H](N=[N+]=[N-])[C@@H](CO)O2)c(=O)[nH]c1=O [AZT, 3′-Azido-2′,3′-dideoxythymidine] | 6.94 ± 2.78 | – | 0.38 ± 0.04 | 12.77 ± 1.34 | – | – | 20–40% | caused quenching | – | – | –
5 | Cc1cn([C@H]2C[C@H](O)[C@@H](COP(=O)(O)O)O2)c(=O)[nH]c1=O [dTMP, deoxythymidine monophosphate] | – | – | 0.21 ± 0.02 | 16.74 ± 0.53 | – | – | 20–40% | caused quenching | 0.79 ± 0.04 | 1.53 ± 0.28 | –
6 | Cc1cn([C@H]2C[C@H](F)[C@@H](CO)O2)c(=O)[nH]c1=O [FLT, 3′-fluoro-2′,3′-dideoxythymidine] | – | – | 0.24 ± 0.04 | 17.81 ± 0.99 | – | – | 20–40% | caused quenching | 0.14 ± 0.02 | 6.17 ± 1.35 | –
7 | Nc1ccn([C@H]2C[C@H](O)[C@@H](COP(=O)(O)OP(=O)(O)OP(=O)(O)O)O2)c(=O)n1 [dCTP, deoxycytidine triphosphate] | – | – | – | – | – | – | – | – | – | – | ITC heat changes in the isothermogram (recombinant human TK2 [1]; dTTP-free enzyme): no heat changes
8 | Cc1cn([C@H]2C[C@H](O)[C@@H](CO[P@](=O)(O)O[P@@](=O)(O)OP(=O)(O)O)O2)c(=O)[nH]c1=O [dTTP, deoxythymidine triphosphate] | – | 3.64 ± 1.02 | – | – | 0.22 ± 0.01 | 57.6 ± 2.9 | 20–40% | caused quenching | – | – | Kd (recombinant human TK2 [1]; Kd (dissociation constant), dTTP-free enzyme, 25 °C, Kd = 1/KB): 36 µM and 35.7 µM; binding constant (recombinant human TK2 [1]; dTTP-free TK2): 2.8 × 10^4 M^–1; ΔG (Gibbs free energy) (recombinant human TK2 [1]; dTTP-free enzyme, 25 °C): –6.0 ± 0.1 kcal/mol; ΔH (enthalpy changes) (recombinant human TK2 [1]; dTTP-free enzyme, 25 °C): 237.2 ± 0.2 kcal/mol; ΔS (entropy changes) (recombinant human TK2 [1]; dTTP-free enzyme, 25 °C): 816 cal/mol/deg; Ki (TK2): 2.5 µM and ~2.5 µM
9 | Cc1cn([C@H]2C[C@H](O)[C@@H](CO)O2)c(=O)[nH]c1=O [dT, thymidine] | 3.26 ± 1.01 | 13.3 ± 1.2 | 0.25 ± 0.01 | 21.95 ± 1.25 | 0.17 ± 0.02 | 69.7 ± 3.1 | – | caused quenching | 0.16 | – | binding constant, times higher than that of dC (recombinant human TK2 [1]; ITC): 5 times; binding constant, times higher than that of dTTP (recombinant human TK2 [1]; ITC): 65 times; binding affinity, times higher than that of dC (recombinant human TK2 [1]; ITC, dTTP-bound enzyme): 3 times; Kd (recombinant human TK2 [1]; Kd1 (high affinity), dTTP-bound enzyme, two-site binding model): 0.55 µM; ΔG (Gibbs free energy) (recombinant human TK2 [1]; dTTP-bound enzyme, 25 °C): –7.1 ± 0.2 kcal/mol; ΔH (enthalpy changes) (recombinant human TK2 [1]; dTTP-bound enzyme, 25 °C): –72.7 ± 0.2 kcal/mol; ΔS (entropy changes) (recombinant human TK2 [1]; dTTP-bound enzyme, 25 °C): –220 cal/mol/deg; Kd (recombinant human TK2 [1]; read-out: Kd2 (lower affinity), dTTP-bound enzyme, two-site binding model): 6.13 µM; fa, fraction of the initial fluorescence accessible (recombinant human TK2 [2]; dTTP-bound TK2, modified Stern–Volmer equation): 25%
